OXTR potentiator = potentiates the human oxytocin receptor response | P30559 | 320,000 tested, 0.061% active | activation, % at 3 µM | CHO-OTR cells, Fluo-8 calcium fluorescence, potentiator mode; 0% = oxytocin EC15, 100% = EC100 | AID 2445;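 active means activation above that plate's cutoff, the mean activation of tested compounds plus 3 SD, cut at about 6.6% in these data, passing the limit was not always enough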;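 further: 100% uses oxytocin at 75 nM as the full agonist control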
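Assay system: CHO cell line stably expressing human OTR | Also added: Oxytocin at about EC15, sub-maximal agonist stimulus | Times: Compound 6 min at room temperature before oxytocin, 100 s read | Measured by: Fluo-8 intracellular calcium fluorescence, ex 470-495, em 515-575 nm | Controls: EC15 oxytocin alone as 0%, 75 nM oxytocin as 100%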
V1aR counter = counter-screen for oxytocin receptor agonists: human V1a receptor agonists. CHO-V1R cells, Fluo-8 calcium fluorescence, agonist mode; 0% DMSO, 100% 3 nM vasopressin. P37288. 320,000 tested, 0.25% active. activation, % at 3 µM;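 active means activation above the mean activation of all tested compounds plus 3 SD, per screening run, cut at about 20% in these data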;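 further: signal is peak over basal fluorescence ratio across a 100 second FLIPR read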
Target sequence (P37288 whole entry, looked up): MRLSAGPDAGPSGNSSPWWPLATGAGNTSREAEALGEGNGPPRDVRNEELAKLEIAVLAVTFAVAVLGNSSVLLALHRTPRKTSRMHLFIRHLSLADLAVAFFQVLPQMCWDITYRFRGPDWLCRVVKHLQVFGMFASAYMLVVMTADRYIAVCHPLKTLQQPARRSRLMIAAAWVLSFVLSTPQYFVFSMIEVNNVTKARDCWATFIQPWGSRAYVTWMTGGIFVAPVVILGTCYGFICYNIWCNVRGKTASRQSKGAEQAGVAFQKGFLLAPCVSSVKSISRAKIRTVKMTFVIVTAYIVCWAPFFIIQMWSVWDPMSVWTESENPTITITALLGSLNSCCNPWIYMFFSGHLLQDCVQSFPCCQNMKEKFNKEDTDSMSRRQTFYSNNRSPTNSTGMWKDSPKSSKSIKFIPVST
TAAR1 ag = human TAAR1 agonism | Q96RJ0 | CHO RD-HGA16 TAAR1, Fluo-8 calcium fluorescence; vehicle wells 0%, saturating PEA agonist 100% | activation, % at 3 µM | 360,000 tested, 0.99% active;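 active means activation above the mean activation of all test compounds in the run plus 3 SD, cut at about 38% in these data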
Target sequence (Q96RJ0 whole entry, looked up): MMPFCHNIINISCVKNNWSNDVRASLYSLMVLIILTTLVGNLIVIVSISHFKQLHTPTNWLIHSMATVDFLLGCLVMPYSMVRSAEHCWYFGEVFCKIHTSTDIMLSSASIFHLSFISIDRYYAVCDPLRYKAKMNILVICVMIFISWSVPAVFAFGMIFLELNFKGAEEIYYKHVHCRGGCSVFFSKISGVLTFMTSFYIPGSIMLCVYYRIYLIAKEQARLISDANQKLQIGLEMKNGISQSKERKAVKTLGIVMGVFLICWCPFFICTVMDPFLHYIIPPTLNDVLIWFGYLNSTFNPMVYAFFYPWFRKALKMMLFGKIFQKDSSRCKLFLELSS
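Test system: RD-HGA16 (CHO) cells co-expressing Gα16 and hTAAR1; dosing: one-point dosing at 3 µM (nominal); timing: 17-24 h seeding, 75 min 37 °C dye, 30 min RT; signal: kinetic Fluo-8 calcium fluorescence; read-out basis: % activation relative to PEA EC100 response; controls: DMSO and PEA EC100; replicates: n 1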
OXTR ag = agonists of human oxytocin receptor; P30559; CHO-OTR cells, Fluo-8 calcium fluorescence; normalized: DMSO 0%, oxytocin 100%; activation, % at 3 µM; 320,000 tested, 0.32% active; AID 2435;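 active means activation above the mean of all tested compounds plus 3 SD, cutoff set per screening run, cut at about 20% in these data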;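 further: peak over basal fluorescence ratio from a 100 s FLIPR kinetic read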
TAAR1 antag = antagonists of human TAAR1; Q96RJ0; AID 624466; 360,000 tested, 1.5% active; inhibition, % at 3 µM; CHO RD-HGA16 TAAR1, Fluo-8 calcium fluorescence, antagonist;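 active means inhibition above a per-plate cutoff, the mean inhibition of test compounds on that plate plus 3 SD, cut at about 49% in these data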;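 further: 0% = DMSO plus EC80 beta-PEA response and 100% = DMSO alone without agonist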
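Test system: hTAAR1-expressing CHO RD-HGA16 cells, Gα16-coupled; Probe or stimulus: EC80 β-phenethylamine stimulus; Compound dosing: single nominal final test compound concentration of 3 µM; Timing: 140 s kinetic read after compound, 140 s after agonist; Signal: Fluo-8 calcium-sensitive fluorescence; Measure: % inhibition of agonist calcium response; Controls: DMSO and EC80 PEA controls.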
nonsel antag count = nonselective antagonist in TAAR1 antagonist counter-screen; shares compounds with TAAR1 antag; counterscreen cell line, calcium fluorescence, antagonist mode; inhibition, % at 3 µM; 2,400 tested, 77% active; AID 651780; in the data active means inhibition above about 22%;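 further: CHO-Ga16 host cells stimulated with ATP at an EC80 level; 0% = agonist EC80 plus vehicle and 100% = vehicle without agonist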
TAAR1 ant conf = confirmation of human TAAR1 antagonists | 2,400 tested, 40% active | inhibition, % at 3 µM | shares compounds with TAAR1 antag | TAAR1-expressing cells, fluorescence antagonist read-out; in the data active means inhibition above about 49%;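 further: CHO-Ga16 host cells challenged with agonist PEA near its EC80; 0% = agonist at EC80 plus vehicle and 100% = vehicle with no agonist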
Ga16 ag counter = nonselective Ga16 agonist in TAAR1 antagonist counter-screen; shares compounds with TAAR1 antag; Ga16-expressing cells, calcium fluorescence, agonist counterscreen; activation, % at 3 µM; 2,400 tested, 18% active; AID 651953; in the data active means activation above about 12%;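 further: 0% = vehicle wells and 100% = saturating stimulus response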
TAAR1 ag counter = counter-screen for human TAAR1 antagonists: TAAR1 agonists; shares compounds with TAAR1 antag; hTAAR1 cell line, fluorescence activation, agonist mode; activation, % at 3 µM; 2,400 tested, 2% active; in the data active means activation above about 37%;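 further: CHO cells stably expressing TAAR1 with calcium dye readout; 0% = DMSO vehicle and 100% = full agonist response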
Starred values were filed as active, the others as inactive; x = no result given. Shown are actives, neighbours in structure and some others; about 2.3% of the full set was active somewhere.

SMILES | OXTR potentiator | V1aR counter | TAAR1 ag | OXTR ag | TAAR1 antag | nonsel antag count | TAAR1 ant conf | Ga16 ag counter | TAAR1 ag counter
COc1ccc(N2CCN(C(=O)Cn3cncn3)CC2)cc1 | -11.4 | 0.5 | 1.2 | 0.3 | -22.0 | x | x | x | x
COc1ccc(CC(N)c2csc(Nc3ccccn3)n2)cc1 (stereo unspecified) | x | x | 25.5 | x | 6.8 | x | x | x | x
COc1cccc(/C=N/Nc2nnc3c(n2)[nH]c2ccccc23)c1OC | -9.4 | -2.8 | 11.8 | -2.1 | 60.8* | 17.2 | 21.5 | 5.9 | 3.5
O=C(C1=C[C@@H](c2ccc(C(F)(F)F)cc2)C[C@@H](OCc2ccc(CO)cc2)O1)N1CCN(Cc2ccc3c(c2)OCO3)CC1 | -6.0 | 2.2 | 9.9 | 1.8 | 55.0* | 32.0* | 34.4 | 4.1 | 3.5
O=C(NCCCNC(=O)c1ccccn1)c1ccc(F)cc1 | -11.1 | 0.6 | 7.4 | 0.1 | -12.6 | x | x | x | x
Cc1nn(C)c(Cl)c1CN1CCC(CO)(CCOc2ccccc2)CC1 | 3.6 | 3.6 | 1.7 | 3.0 | -17.4 | x | x | x | x
COc1ccc(SCC(=O)c2cc(C)c(OC(=S)N(C)C)c(C)c2)cc1 | -14.9 | 1.3 | 8.3 | 1.1 | 73.7* | 31.0* | 46.3 | 4.4 | 5.5
COc1cccc(NC(=O)COc2cc(O)c3c(c2)OC(C)(C)CC3=O)c1 | -8.0 | 3.8 | 9.1 | 5.4 | 60.0* | 27.4* | 44.5 | 9.1 | 7.2
c1ccc(CCc2ccccc2-c2nc(-c3ccccn3)no2)cc1 | -3.9 | 0.1 | 18.5 | -1.6 | 50.6* | 12.2 | 31.4 | 8.8 | 16.3
CC(C)(C)c1ccc(C(=O)OC/C(O)=C(\C#N)c2nc3ccccc3s2)cc1 | -4.4 | 0.4 | 6.1 | 1.0 | 3.3 | x | x | x | x
COc1ccc(NS(=O)(=O)c2cccc(C(=O)NCC3(N4CCOCC4)CCCCC3)c2)cc1 | -6.2 | -0.1 | 1.3 | -0.8 | -8.2 | x | x | x | x
O=C(COC(=O)c1cccc(N2C(=O)C3CC=CCC3C2=O)c1)c1ccccc1 (stereo unspecified) | -12.8 | 6.9 | 12.8 | 5.2 | 55.1* | 19.2 | 39.2 | 10.4 | 7.1
CCOc1ccc(-c2[nH]ncc2Oc2ccccc2OC)c(O)c1 | -17.6 | 0.6 | 0.6 | -1.8 | 27.2 | x | x | x | x
O=C(CCOc1ccccc1)Nc1ccc(S(=O)(=O)Nc2ncccn2)cc1 | 1.8 | 0.7 | 5.3 | 1.8 | -13.8 | x | x | x | x
CN(C(=O)COC(=O)C1CCN(S(=O)(=O)c2c(Cl)cccc2Cl)CC1)C1CCCCC1 | -18.2 | 5.0 | 10.8 | 5.8 | 18.1 | x | x | x | x
CCc1nc(SCC(=O)N2CCN(c3ccccc3)CC2)c2oc3ccccc3c2n1 | -10.3 | 1.0 | 12.6 | 1.0 | 53.3* | 27.2* | 46.6 | 6.2 | 4.8
COC(=O)c1cnc(Nc2nc(C(N)Cc3ccc(Cl)cc3)cs2)nc1C(F)(F)F (stereo unspecified) | x | x | 10.3 | x | -8.7 | x | x | x | x
COc1cc(C)ccc1OCC(=O)OCC(=O)c1[nH]c(C)c(C(C)=O)c1C | -8.9 | 6.9 | 7.5 | 5.7 | 26.9 | x | x | x | x
O=c1oc(Nc2cccc(F)c2)nc2ccccc12 | -10.3 | 0.1 | 8.4 | 0.7 | -13.4 | x | x | x | x
COC(=O)C(NC(=O)CCc1nnc2ccc(N3CCCCC3)nn12)C(C)C (stereo unspecified) | -4.1 | 0.3 | 3.1 | -0.3 | -1.8 | x | x | x | x
CC(C)(C)N1C(=O)c2ccc(C(=O)Nc3ccc(O)cc3)cc2C1=O | -7.0 | 0.7 | 12.3 | 0.2 | 63.3* | 23.6* | 25.7 | 6.6 | 6.0
COCCNC(=O)c1cccc2c(-c3cccc(C(N)=O)c3)coc12 | x | x | 0.3 | x | -20.4 | x | x | x | x
O=C1NC2(CCCCCC2)C(=O)N1Cc1cccc([N+](=O)[O-])c1 | -14.6 | 1.1 | -1.5 | 0.1 | 100.9* | -0.1 | 5.2 | 1.3 | 4.6
CCOC(=O)CSc1ccc2ccccc2n1 | 2.8 | -0.8 | 0.9 | -0.4 | -15.3 | x | x | x | x
CCOC(=O)N1CCN(C(=O)CSc2nc3c([nH]c4ccccc43)c(=O)n2CCOC)CC1 | -6.9 | 0.1 | 10.8 | -1.4 | 55.4* | 28.2* | 42.7 | 5.4 | 3.4
SMILES | OXTR potentiator | V1aR counter | TAAR1 ag | OXTR ag | TAAR1 antag | nonsel antag count | TAAR1 ant conf | Ga16 ag counter | TAAR1 ag counter
COc1ccccc1NS(=O)(=O)c1cc([N+](=O)[O-])ccc1N/N=C/c1c(C)[nH]c2ccccc12 | -9.2 | 14.7 | 33.2 | 16.7 | 58.3* | 47.3* | 46.0 | 16.4* | 8.5
C#CCN(C[C@H]1[C@H](OC(=O)NCc2ccc(OC)c(OC)c2)[C@H](OC(=O)NCc2ccc(OC)c(OC)c2)C[C@@H](C(=O)OC)[C@H]1C(=O)OC)S(=O)(=O)c1ccc(C)cc1 | x | x | 11.0 | x | 58.1* | 26.8* | 39.9 | 6.3 | 4.9
O=C(N/N=C/C(Cl)=C/c1ccccc1)c1ccc2c(c1)OCO2 | -1.8 | 0.9 | 7.7 | 0.6 | 0.7 | x | x | x | x
COc1ccc(NC(=O)c2cc(-c3ccc(C)o3)nc3ccccc23)c(OC)c1 | -3.1 | -1.1 | 7.3 | -2.8 | 75.0* | 32.5* | 45.9 | 9.2 | 6.2
Cn1nc(C(C)(C)C)c([N+](=O)[O-])c1C(=O)Nc1cccc2ccccc12 | -14.5 | -1.0 | 5.4 | -2.8 | 55.7* | 21.9* | 34.1 | 5.1 | 4.3
CC(C)(C)NC(=O)COC(=O)c1ccccc1OCC(=O)Nc1ccc(Br)cc1 | -6.2 | 0.2 | 10.2 | -1.4 | 51.0* | 23.8* | 42.6 | 8.8 | 8.5
Fc1ccc(CNC(=S)NCc2ccccc2)cc1 | -8.6 | 2.5 | 1.4 | -0.4 | 12.9 | x | x | x | x
Fc1ccccc1COc1ccc(Br)cc1CNCc1ccncc1 | -7.8 | 2.2 | 13.0 | 0.5 | 74.9* | 40.5* | 62.5* | 11.5* | 17.0
CCOC(=O)c1cc(-c2nnc(SCC(=O)Nc3ccc(F)cc3)o2)c(C)nc1C | -2.3 | 0.5 | 9.4 | -0.8 | 54.5* | 18.3 | 30.7 | 5.4 | 3.3
O=C(CCn1cccn1)N1CCCC(Nc2ccc(F)c(F)c2)C1 (stereo unspecified) | x | x | -0.4 | x | -9.4 | x | x | x | x
CCc1nc(NCCO)c(C#N)c2c1CSC(C)(C)C2 | -4.6 | 0.1 | 14.8 | -1.0 | 59.0* | 30.8* | 50.7* | 7.3 | 5.4
O=C(CCn1c(=O)oc2ccccc21)N(Cc1ccccc1)c1ccccc1 | -8.1 | 0.8 | 3.3 | -2.0 | 69.5* | 23.3* | 49.8* | 5.8 | 5.2
